The values below come from ChEMBL document CHEMBL1250497, “Synthesis and pharmacological study of 1-acetyl/propyl-3-aryl-5-(5-chloro-3-methyl-1-phenyl-1H-pyrazol-4-yl)-2-pyrazoline” (2010).

Assay type in all cases: functional
The subject of assay [1] is Rattus norvegicus. Put plainly: Analgesic activity in albino rat assessed as latency in reaction time required for thermal stimulus-induced tail flicking at 10 mg/kg, po after 60 mins. The gist of the method: (§1)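 Albino rats, 150-200 g, six per group, held in a restrainer. A 3-4 cm marked segment of tail was immersed in water at 55 °C. Tail withdrawal time (s) was recorded before dosing and at 30, 60 and 90 min after oral dosing at 10 mg/kg in 1% gum acacia. Cut-off was 30 s. Controls received vehicle only. Pentazocin was the reference.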

Assay [2] deals with Rattus norvegicus. Put plainly: Analgesic activity in albino rat assessed as latency in reaction time required for thermal stimulus-induced tail flicking at 10 mg/kg, po after 90 mins. In outline:
as §1

Assay [3] relates to Rattus norvegicus. Description: Analgesic activity in albino rat assessed as latency in reaction time required for thermal stimulus-induced tail flicking at 10 mg/kg, po after 30 mins. In outline: as §1
In assay [4] the test system is Rattus norvegicus. Put plainly: Antiinflammatory activity in albino rat assessed as reduction of carrageenan-induced paw volume at 10 mg/kg, po administered 30 mins before carrageenan challenge measured after 90 mins by plethysmograph (reference value: 0.3667 +/- 0.033 ml). In outline: (§2)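 Rats, six per group, were dosed orally at 10 mg/kg. Controls received 0.1 mL of 1% gum acacia; diclofenac sodium was the standard. After 30 min, 0.1 mL of 1% carrageenan in normal saline was injected sub-plantar into the right hind paw. Paw volume was read by plethysmograph at 0 h and at 30-150 min. Oedema is expressed as change versus control at matching times (±SE).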

Assay [5] relates to Rattus norvegicus. Put plainly: Antiinflammatory activity in albino rat assessed as reduction of carrageenan-induced paw volume at 10 mg/kg, po administered 30 mins before carrageenan challenge measured after 30 mins by plethysmograph (reference value: 0.333 +/- 0.033 ml). In outline: as §2
Assay [6] deals with Rattus norvegicus. Put plainly: Antiinflammatory activity in albino rat assessed as reduction of carrageenan-induced paw volume at 10 mg/kg, po administered 30 mins before carrageenan challenge measured after 60 mins by plethysmograph (reference value: 0.333 +/- 0.033 ml). In outline: as §2
For assay [7], the system named is Rattus norvegicus. Description: Antiinflammatory activity in albino rat assessed as reduction of carrageenan-induced paw volume at 10 mg/kg, po administered 30 mins before carrageenan challenge measured after 150 mins by plethysmograph (reference value: 0.3667 +/- 0.033 ml). In outline: as §2
Assay [8] has as its system Rattus norvegicus. Description: Antiinflammatory activity in albino rat assessed as reduction of carrageenan-induced paw volume at 10 mg/kg, po administered 30 mins before carrageenan challenge measured after 120 mins by plethysmograph (reference value: 0.367 +/- 0.033 ml). The gist of the method:
as §2

As to `CCC(=O)N1N=C(c2ccc(OC)cc2)CC1c1c(C)nn(-c2ccccc2)c1Cl` (centres undefined), the figures for the Time in assay [1], in assay [2] and in assay [3] were 4.633 s, 4.4 s and 4.667 s, respectively. Moreover, the Activity in assay [4] was found to be 0.133 mL; in assay [5] it was 0.1667 mL; in assay [6] it was 0.1667 mL; in assay [7], 0.2 mL; in assay [8], 0.1667 mL.

As to `CCC(=O)N1N=C(c2cccc([N+](=O)[O-])c2)CC1c1c(C)nn(-c2ccccc2)c1Cl` (centres undefined), the Time in assay [1] is 3.067 s; in assay [2] it was 4.333 s; in assay [3], 2.767 s. Besides, the Activity in assay [4] was determined as 0.033 mL; in assay [5], 0.033 mL; in assay [6], 0.033 mL; in assay [7], 0.1 mL; in assay [8] it was 0.1 mL.

For `CCC(=O)N1N=C(c2ccc(Br)cc2)CC1c1c(C)nn(-c2ccccc2)c1Cl` (centres undefined), the Time in assay [1] was found to be 4.167 s; in assay [2] it was 4.5 s; in assay [3], 3.8 s. In addition, the Activity is 0.2 mL in assay [4]; 0.1667 mL in assay [5]; 0.133 mL in assay [6]; 0.2667 mL in assay [7]; 0.2667 mL in assay [8].

For `CCC(=O)N1N=C(c2ccc([N+](=O)[O-])cc2)CC1c1c(C)nn(-c2ccccc2)c1Cl` (centres undefined), the Time was determined as 3.533 s in assay [1], 3.933 s in assay [2] and 3.1 s in assay [3]. The Activity in assay [4] was found to be 0.033 mL; in assay [5], 0.0667 mL; in assay [6] it was 0.0667 mL; in assay [7], 0.033 mL; in assay [8], 0 mL.

For `CC(=O)N1N=C(c2ccc(C)cc2)CC1c1c(C)nn(-c2ccccc2)c1Cl` (centres undefined), the Time in assay [1] amounted to 4.567 s; in assay [2] it was 5.467 s; in assay [3] it was 3.3 s. In addition, the Activity in assay [4] worked out at 0.0667 mL; in assay [5], 0.0667 mL; in assay [6], 0.1 mL; in assay [7], 0.0667 mL; in assay [8] it was 0.033 mL.

Regarding `COc1ccc(C2=NN(C(C)=O)C(c3c(C)nn(-c4ccccc4)c3Cl)C2)cc1` (centres undefined), the Time in assay [1] came to 3.7 s; in assay [2] it was 4.333 s; in assay [3], 2.9 s. The Activity in assay [4] was determined as 0.1 mL; in assay [5], 0 mL; in assay [6], 0 mL; in assay [7] it was 0.1 mL; in assay [8], 0.0667 mL.

As for `CC(=O)N1N=C(c2cccc([N+](=O)[O-])c2)CC1c1c(C)nn(-c2ccccc2)c1Cl` (centres undefined), the Time came to 4.733 s in assay [1], 4.833 s in assay [2] and 3.7 s in assay [3]. In addition, the Activity in assay [4] came out at 0.033 mL; in assay [5] it was 0.0667 mL; in assay [6], 0.0667 mL; in assay [7], 0.133 mL; in assay [8] it was 0.0667 mL.

For the molecule `CC(=O)N1N=C(c2ccc(Cl)cc2)CC1c1c(C)nn(-c2ccccc2)c1Cl` (centres undefined), the Time in assay [1] is recorded as 3.067 s; in assay [2], 4.2 s; in assay [3], 2.5 s. In addition, the Activity came to 0.033 mL in assay [4]; 0.033 mL in assay [5]; 0.0667 mL in assay [6]; 0.0667 mL in assay [7]; 0.0667 mL in assay [8].

Consider `CC(=O)N1N=C(c2ccc(Br)cc2)CC1c1c(C)nn(-c2ccccc2)c1Cl` (centres undefined), for which the Time was 4.733 s in assay [1], 4.833 s in assay [2] and 3.967 s in assay [3]. Further, the Activity stood at 0.033 mL in assay [4]; 0.1 mL in assay [5]; 0.033 mL in assay [6]; 0.3 mL in assay [7]; 0.1667 mL in assay [8].

Regarding `CC(=O)N1N=C(c2ccc([N+](=O)[O-])cc2)CC1c1c(C)nn(-c2ccccc2)c1Cl` (centres undefined), the Time in assay [1] worked out at 4.767 s; in assay [2] it was 5.267 s; in assay [3], 3.467 s. The Activity in assay [4] worked out at 0.06 mL; in assay [5], 0.1 mL; in assay [6], 0.0667 mL; in assay [7] it was 0.1667 mL; in assay [8], 0.0667 mL.

Regarding `CCC(=O)N1N=C(c2ccccc2)CC1c1c(C)nn(-c2ccccc2)c1Cl` (centres undefined), the Time is listed as 2.7 s in assay [1], 3.633 s in assay [2] and 2.333 s in assay [3]. In addition, the Activity in assay [4] was 0.433 mL; in assay [5] it was 0.2667 mL; in assay [6], 0.333 mL; in assay [7], 0.3667 mL; in assay [8], 0.367 mL.

Regarding `CCC(=O)N1N=C(c2ccc(C)cc2)CC1c1c(C)nn(-c2ccccc2)c1Cl` (centres undefined), the Time in assay [1] came to 3.733 s; in assay [2], 4.6 s; in assay [3], 2.9 s. Also, the Activity in assay [4] came out at 0.133 mL; in assay [5] it was 0.0667 mL; in assay [6], 0.133 mL; in assay [7], 0.3 mL; in assay [8], 0.3 mL.

For the molecule `CC(C)=CCN1CC[C@]2(C)c3cc(O)ccc3C[C@H]1[C@H]2C` [(+)-PENTAZOCINE], the results for the Time in assay [1], in assay [2] and in assay [3] were 5.6 s, 6.4 s and 2.9 s, respectively.

With `O=C([O-])Cc1ccccc1Nc1c(Cl)cccc1Cl.[Na+]` [DICLOFENAC SODIUM], the Activity in assay [4], in assay [5], in assay [6], in assay [7] and in assay [8] was 0.033 mL throughout.
